# SENP7 inh: SENP7 protease inhibition; 330,000 tested, 1.5% active; recombinant SENP7, Z-RLRGG-aminoluciferin luminescence, 40 min; inhibition, % at 5 µM; Q9BQF6;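 active means inhibition above about 50% at the single test dose, limit read from the data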
# Platelet DG rel: platelet dense granule release activity; AID 1663; inhibition, %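 (compounds screened at 7.5 µM in platelet-rich plasma)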; human platelet-rich plasma, SFLLRN dense granule ATP release, luminescence; 300,000 tested, 0.22% active;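 active means mean replicate score, as percent of positive control, at or above 50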
# SENP8 block-1: inhibitors of human SENP8 protease; recombinant SENP8, Nedd8 substrate fluorescence; AID 602440; Q96LD8; inhibition, % at 20 µM; 360,000 tested, 0.64% active; in the data active means inhibition mostly above about 40%, no sharp cut-off; inactive means mostly below about 27%
# SENP6 inh: blocks the human protease SENP6; Q9GZR1; 330,000 tested, 1.8% active; Recombinant SENP6 catalytic domain, aminoluciferin luminescence; inhibition, % at 10 µM;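 active means inhibition above about 50% at the single tested dose, limit read from the data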
# Target sequence (Q9GZR1 628-1112 limits assumed): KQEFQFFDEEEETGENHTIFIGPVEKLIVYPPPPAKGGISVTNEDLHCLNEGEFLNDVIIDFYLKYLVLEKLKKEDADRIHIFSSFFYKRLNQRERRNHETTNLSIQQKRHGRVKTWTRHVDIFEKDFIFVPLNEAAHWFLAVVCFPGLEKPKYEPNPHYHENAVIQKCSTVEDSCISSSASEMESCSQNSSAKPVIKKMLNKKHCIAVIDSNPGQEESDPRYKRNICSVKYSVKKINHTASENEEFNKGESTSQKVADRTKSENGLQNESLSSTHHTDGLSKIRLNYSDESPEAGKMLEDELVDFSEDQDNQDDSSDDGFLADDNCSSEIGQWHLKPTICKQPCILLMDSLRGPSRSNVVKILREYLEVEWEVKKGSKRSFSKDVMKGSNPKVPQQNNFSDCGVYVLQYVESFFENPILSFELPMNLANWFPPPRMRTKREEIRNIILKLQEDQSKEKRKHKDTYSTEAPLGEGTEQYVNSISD
# SENP8 block-2: blocks the human protease SENP8; Q96LD8; purified SENP8, Z-RLRGG-aminoluciferin cleavage, luminescence; inhibition, % at 10 µM; 330,000 tested, 1.2% active; in the data active means inhibition above about 50%
# SENP1 inh: blocks the human SENP1 SUMO protease catalytic domain. recombinant SENP1 catalytic domain, CyPet-SUMO1-YPet FRET cleavage. inhibition, % at 10 µM. 360,000 tested, 0.21% active. AID 624204;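 active means inhibition at least 30% at 10 µM, raw YFP signal under a set limit, fluorescence ratio 0.5 to 1.5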
#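 Test system: human SENP1 catalytic domain; medium: Tris pH 8 buffer plus EDTA, NaCl, BME, BSA, NP40, catalase; incubation: 50 min reaction at room temperature; technique: FRET, CFP and YFP emission; controls: no-enzyme low control and enzyme-plus-DMSO high control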
# A number is an active result; 0 = inactive; - = no result given. Sampled rows, rich in hits. Any-hit rate of the full collection: about 2.6%.
SMILES,SENP7 inh,Platelet DG rel,SENP8 block-1,SENP6 inh,SENP8 block-2,SENP1 inh
O=C(/C=C/Nc1ccccc1O)c1ccco1,85,0,0,89,77,0
COCc1cc(C)nc(SCC[N+](C)(C)CC(=O)Nc2ccccc2)c1C#N,0,0,0,0,0,0
O=c1[nH][nH]c2c1C(c1cccc(C(F)(F)F)c1)OC(CCc1ccccc1)C2 (stereo not drawn),-,-,0,-,-,0
NC(=O)C1CCN(C2=C(NS(=O)(=O)c3ccc(Cl)cc3)C(=O)c3ccccc3C2=O)CC1,0,0,44,0,0,0
Cc1ccc(-c2csc(NC(=O)C3=COCCO3)n2)cc1,59,0,0,70,0,0
COc1ccc(-c2ccc(CN3C(CC(C)C)C(=O)N(Cc4cn(CCC5OCCCO5)nn4)CCS3(=O)=O)cc2)cc1OC (stereo not drawn),-,-,0,-,-,0
O=C(N=Nc1c(O)n(Cc2ccccc2)c2ccccc12)c1ccncc1,0,0,42,0,0,0
Nc1nc2ccccc2n1C(=O)c1cccs1,74,0,0,0,58,0
CCOC(=O)c1c(NC(=O)/C=C/c2ccc3c(c2)OCO3)sc(C)c1CC,0,54,0,0,0,0
O=C(NCc1ccc2c(c1)OCO2)Nc1cccc(Cl)c1,0,0,0,0,0,0
O=C(/C=C/c1ccc2c(c1)OCO2)Nc1nncs1,84,0,0,60,0,0
CCOC(=O)c1ccc(Nc2cc(C)nc(-c3ccccc3)n2)cc1,0,0,0,0,0,0
C/C(=N/NC(=O)c1cc2ccccc2cc1O)c1ccco1,0,0,0,73.8,52.5,0
O=C(N/N=C/C(Br)=C\c1ccccc1)c1ccco1,0,0,0,0,0,0
Cc1nnc(-c2cnn(C)c2N)n1Cc1ccc2c(c1)OCO2,0,0,0,0,0,0
Cc1cc(N=Nc2ccc(Cl)cc2)cc(CN2CCCC2)c1O,0,0,43,0,0,0
O=C(Nc1ccccc1C(=O)N1CCCCCC1)c1cccc([N+](=O)[O-])c1,0,0,0,0,0,0
CC(C)Cn1c(O)c(/C=C2\C=NN=C2c2ccccc2)sc1=S,0,0,40,0,0,0
Cc1csc(NC(=O)c2cc3c(s2)-c2ccccc2OC3)n1,0,0,0,0,0,0
CCOc1ccc(N=Cc2ccc([N+](=O)[O-])cc2)c(O)c1,-,-,41,-,-,39
CCC(=O)N1CCCc2cc(S(=O)(=O)CCC(=O)Nc3ccccc3C)ccc21,0,0,0,0,0,0
CCCS(=O)(=O)NC(=O)C1(C)CCCN(C(=O)c2sccc2C)C1 (stereo not drawn),-,-,0,-,-,0
Clc1ccc(Cn2ncc3c(N4CCCCC4)ncnc32)cc1,0,0,0,0,0,0
O=C1NC[C@H](CCCCN2C[C@H](Cc3ccc(O)cc3)N(Cc3ccccc3)C(=O)C2=O)N(Cc2ccccc2)C1=O,-,-,0,-,-,0
O=C1C(Cl)=C(NS(=O)(=O)c2ccc([N+](=O)[O-])cc2)C(=O)c2ccccc21,0,0,53,0,0,0
SMILES,SENP7 inh,Platelet DG rel,SENP8 block-1,SENP6 inh,SENP8 block-2,SENP1 inh
O=C1CN(C(=O)COc2ccc([N+](=O)[O-])cc2Cl)c2ccccc2N1,0,-,0,0,0,0
c1csc(-c2ccc3ccccc3n2)c1,80,0,0,76,57,0
CC(=O)CCN1C(=O)NC2(CCCc3ccccc32)C1=O (stereo not drawn),0,0,0,0,0,0
COc1cccc2sc3cc(NCc4ccc(C)o4)ccc3c(=O)c12,58,-,0,0,0,0
COc1ccc(/C=N/Nc2nc3ccccc3s2)cc1O,-,53.6,0,-,-,0
O=C(COC(=O)c1c[nH]c(=O)[nH]c1=O)Nc1ccccc1Br,0,82,0,0,0,0
Cn1c(=O)cc2c3c(c(N4CCCCC4)ccc31)C(=O)c1ccccc1-2,0,0,0,0,0,33
CCC(=O)Nc1cccc(NC(=S)NC(=O)c2cc3ccccc3o2)c1,76.0,0,0,0,0,0

# Bioassay records as filed in PubChem.
